Source: PubChem (several laboratories)
Compounds with a hit are over-represented: about 3.7% of the library has one in this group of screens.
Redox H2O2 prof – compounds producing H2O2 with reducing agent – biochemical, NIH compound library profiling, artefact control for MLSCN library redox annotation, primary screen; activation, % at 10 µM; AID 878; hit rate 0.03% among 200,000; DTT-dependent redox cycling H2O2, phenol red/HRP absorbance; 100% = 100 µM peroxide control, 0% = buffer;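 active means activation of at least 50% relative to the plate's high and low controls in the primary single-dose screen; inactive means activation below 50%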;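 further: compound incubated with DTT at 0.8 mM final as the reducing agent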
ROMK mod – human ROMK K+ channel modulation, primary screen. hit rate 2% among 130,000. B-score at 10 µM. P48048. Tet-inducible ROMK, thallium flux fluorescence; actives lie on both sides;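 active means signal ratio slope over the read window, or its plate-corrected B-score, at least 3 SD from the plate mean, either direction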;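 further: B-score of the F/F0 ratio slope over 7 to 12 s after thallium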
Cl transport mod – modulators of human KCC2 chloride dependent transport | Q9H2X9 | KCC2 cells, thallium flux FluoZin-2 fluorescence | B-score of Tl+ flux slope (higher = more flux/activation; lower = inhibition) at 10 µM | hit rate 2.2% among 190,000 | AID 1456;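 active means thallium flux slope and its plate-corrected score both differing from the plate sample mean at a set confidence after two filtering rounds, in either direction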;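 further: slope of fluorescence scaled to starting intensity during 10 to 20 s after thallium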
bCat nuc transl – beta-catenin nuclear translocation modulation; hit rate 0.3% among 190,000; nuclear translocation activity, % at 5 µM; HeLa beta-catenin nuclear translocation, immunofluorescence imaging;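 active means nuclear translocation activity above 50% at 5 µM, with a well cell count of 50 or more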;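 further: per-cell ratio of nuclear to cytoplasmic median beta-catenin stain intensity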
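Test system: human HeLa cell line; Doses: 5 µM primary, 0.02–20 µM confirmation; Incubation: 24 h compound exposure, 37°C; Detection: beta-catenin immunofluorescence imaging with DAPI; Read-out: beta-catenin nuclear/cytoplasmic ratio, % activation.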
MT stabilize HCS – stabilizes microtubules in HeLa cells. HeLa tubulin immunostaining HCS, 24 h; share of cells brighter than vehicle mean+2SD. % tubulin-high responders, % at 10 µM. hit rate 0.83% among 200,000. AID 2205;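 active means plate Z-score above 3 for both tubulin-high and condensed-nucleus cell shares, with cell loss under 80%, at 10 µM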;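 further: anti alpha tubulin signal scored within the nucleus-defined area of each cell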
Of the large screens only hits and unclear results are named; the others gave an inactive call.

COc1ccc(N/N=C(\C=N\O)C(=O)c2ccc(OC)cc2)cc1	MT stabilize HCS 38 (no result: Cl transport mod, bCat nuc transl)
CCN(CC)c1ccc(-c2n[nH]c(=S)n2-c2ccccc2)cc1	MT stabilize HCS 25
Cn1cc(/C=C2\SC(=S)N(NC(=O)c3ccccc3Cl)C2=O)c2ccccc21	Cl transport mod -5.3
O=C(COc1ccccc1)NNC(=S)NC(=O)c1ccc(Cl)cc1Cl	Cl transport mod 22 (no result: ROMK mod)
CCCc1ccc(-c2cc(C(=O)N/N=C/c3ccc([N+](=O)[O-])o3)c3ccccc3n2)cc1	bCat nuc transl 229, MT stabilize HCS 35
COc1ccc(C(NC(=O)C(C)C)c2c(O)ccc3ccccc23)cc1 (configuration not stated)	MT stabilize HCS 13
N#Cc1ccc(/C=N/NC(=O)c2cc(-c3cccs3)nc3ccccc23)cc1	bCat nuc transl 116, MT stabilize HCS 17 (no result: ROMK mod)
O=C(CN1C(=O)NC2(CCCCC2)C1=O)N1CCc2ccccc2C1	none
Cc1cccc(/C=C/c2nc3ccccc3c(=O)[nH]2)c1	MT stabilize HCS 26 (no result: Cl transport mod)
O=C(NNC(=O)c1ccccc1Cl)c1cc2cc(OC(F)(F)F)ccc2[nH]1	none (no result: Redox H2O2 prof, ROMK mod, MT stabilize HCS)
CCOCCCNS(=O)(=O)c1ccc(NC(=O)Cc2c(F)cccc2Cl)cc1	none (no result: Cl transport mod)
CC(C)C(C)(C#N)NC(=O)CSc1ncnc2sc(-c3ccccc3)cc12 (configuration not stated)	Cl transport mod -3.6
Cc1ccc(S(=O)(=O)NCC(=O)OCc2csc(-c3ccccc3)n2)cc1	none (no result: ROMK mod)
CCOC(=O)/C(C#N)=C/c1cc2ccc(C)cc2nc1Cl	none
Cc1cc(C)cc(NC(=O)C(=S)NCc2ccccc2)c1	none
CCOC(=O)c1sc(NC(=O)CSc2nc(-c3ccco3)cc(C(F)(F)F)n2)c(C(=O)OC(C)C)c1C	none (no result: ROMK mod, bCat nuc transl)
COc1ccc(NC(=O)C2CCN(C(=O)c3cccs3)CC2)c(OC)c1	none (no result: ROMK mod)
Cc1ccc(N(CN2CCCC2=O)C(=O)c2ccc(C)c(C)c2)cc1	none (no result: Cl transport mod)
O=C(C1=NN[C@@H]2C(=O)N(Cc3ccccc3)C(=O)[C@H]12)c1ccc([N+](=O)[O-])cc1	none (no result: Redox H2O2 prof, MT stabilize HCS)
Cc1ccccc1NCc1nnc2n1CCCCC2	none
COc1ccccc1NC(=O)CC(NC1CCCCC1)C(=O)O (configuration not stated)	none
COCC(C)n1c(SCC(=O)c2cc(C)n(C)c2C)nc2ccccc2c1=O (configuration not stated)	none
COc1cccc(/C(O)=C/c2nc3ccc(C(=O)NCCc4ccc(Cl)cc4)cc3[nH]c2=O)c1	none (no result: ROMK mod)
COc1ccc2nc(N=NC3=C(O)CC(C)(C)CC3=O)sc2c1	none (no result: ROMK mod)
Cc1ccc(Cl)c(OC(=O)c2nn(C(C)C)c(=O)c3ccccc23)c1	none
COc1cccc(-c2nnc(NC(=O)c3ccc(Cl)s3)o2)c1	ROMK mod 1.9, Cl transport mod 151
CC(C)n1cc(/C=C2\NC(=O)N(c3cccc(Cl)c3)C2=O)c2ccccc21	MT stabilize HCS 22 (no result: bCat nuc transl)
COc1ccc(-c2nn(-c3ccccc3)cc2/C=N/NC(N)=S)cc1OC	MT stabilize HCS 27 (no result: Redox H2O2 prof, bCat nuc transl)
Cc1ccc(C)c(NC(=S)NNC(=O)c2csc(C(C)C)c2)c1	Cl transport mod 13 (no result: ROMK mod)
O=C(CCn1cnc2ccccc2c1=O)Nc1cccc(Cl)c1Cl	none
CCN(CC)C(=S)SCC(=O)Nc1nc(=O)c2ccccc2s1	Cl transport mod 16
N#C/C(C(=O)N1CCOCC1)=C1/SC(Cc2ccccc2Cl)C(=O)N1c1ccccc1 (configuration not stated)	none
COc1ccc(Nc2oc(-c3ccc(Cl)cc3)nc2C#N)cc1	bCat nuc transl 63.3, MT stabilize HCS 39.4 (no result: ROMK mod)
CCCCC1CC(CSC(=N)N)OC1=O (configuration not stated)	none (no result: ROMK mod)
N#Cc1nc(COc2cccc(Cl)c2)oc1NCc1ccncc1	none (no result: Cl transport mod)
COC(=O)c1c(NC(=S)Nc2ccc(F)cc2[N+](=O)[O-])sc2c1CCCCC2	Cl transport mod 20 (no result: ROMK mod)
COC(=O)C1=C(C(=O)OC)C(c2cc(Br)ccc2O)c2sc(=O)[nH]c2S1 (configuration not stated)	Cl transport mod -5.9
Cc1ccc(NC2CC(C)NC(=S)N2)cc1 (configuration not stated)	none (no result: Redox H2O2 prof, ROMK mod, MT stabilize HCS)
COc1ccc(NC(=O)CCCN2C(=O)CCC2=O)cc1Cl	none
CNC(=S)Nc1sc2c(c1C(=O)OC)CCC2	ROMK mod 6.3, Cl transport mod 52
CCc1ccc2oc(-c3ccc(OC)cc3)cc(=Nc3cccc(C(=O)O)c3)c2c1	ROMK mod 2.3, Cl transport mod -7.2
CCn1ncc(C2=NOC(C(=O)NCc3ccc(OC)cc3)C2)c1C (configuration not stated)	bCat nuc transl 147, MT stabilize HCS 18 (no result: ROMK mod)
